Measurements from ChEMBL document CHEMBL4043192, “The discovery of IDX21437: Design, synthesis and antiviral evaluation of 2'-α-chloro-2'-β-C-methyl branched uridine pronucleotides as potent liver-targeted HCV polymerase inhibitors” (Bioorg Med Chem Lett, 2017).

How the values were obtained:
[1] = Cytotoxicity against human HuH7 cells assessed as reduction in cell viability; type: cell-based, Huh-7
[2] = system: Hepatitis C virus; experiment: Antiviral activity against HCV genotype 1b Con1 expressing NS3 protease infected in human Huh-7 cells assessed as reduction in viral RNA replication after 72 hrs by luciferase reporter gene assay; type: functional, cell-based, Hepacivirus hominis; conditions: genotype 1b Con1, Huh-7, 72 h
[3] = Inhibition of HCV genotype 3a NS5B RNA dependent RNA polymerase assessed as reduction in [33P]-labeled nucleotide incorporation in to RNA template after 2 hrs by liquid scintillation counting method; parameters: species or system Hepatitis C virus subtype 3a
How it was run: (§1)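 Biochemical enzyme inhibition assays across a panel of polymerases. IC50 was derived from percent inhibition versus concentration data.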

[4] = Inhibition of wild-type HCV genotype 1b NS5B RNA dependent RNA polymerase; parameters: species or system Hepatitis C virus subtype 1b
How it was run: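 Biochemical assay using wild-type genotype 1b HCV NS5B polymerase. IC50 was derived from percent inhibition versus concentration data.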

[5] = system: Hepatitis C virus subtype 1b; experiment: Selectivity ratio of IC50 for HCV genotype 1b NS5B RNA dependent RNA polymerase S282T mutant to IC50 for wild-type HCV genotype 1b NS5B RNA dependent RNA polymerase
[6] = molecular target: T1, DNA polymerase alpha catalytic subunit (Homo sapiens, UniProt P09884); experiment: Inhibition of human DNA polymerase alpha; how it was run: as §1
T1 sequence (P09884 whole entry): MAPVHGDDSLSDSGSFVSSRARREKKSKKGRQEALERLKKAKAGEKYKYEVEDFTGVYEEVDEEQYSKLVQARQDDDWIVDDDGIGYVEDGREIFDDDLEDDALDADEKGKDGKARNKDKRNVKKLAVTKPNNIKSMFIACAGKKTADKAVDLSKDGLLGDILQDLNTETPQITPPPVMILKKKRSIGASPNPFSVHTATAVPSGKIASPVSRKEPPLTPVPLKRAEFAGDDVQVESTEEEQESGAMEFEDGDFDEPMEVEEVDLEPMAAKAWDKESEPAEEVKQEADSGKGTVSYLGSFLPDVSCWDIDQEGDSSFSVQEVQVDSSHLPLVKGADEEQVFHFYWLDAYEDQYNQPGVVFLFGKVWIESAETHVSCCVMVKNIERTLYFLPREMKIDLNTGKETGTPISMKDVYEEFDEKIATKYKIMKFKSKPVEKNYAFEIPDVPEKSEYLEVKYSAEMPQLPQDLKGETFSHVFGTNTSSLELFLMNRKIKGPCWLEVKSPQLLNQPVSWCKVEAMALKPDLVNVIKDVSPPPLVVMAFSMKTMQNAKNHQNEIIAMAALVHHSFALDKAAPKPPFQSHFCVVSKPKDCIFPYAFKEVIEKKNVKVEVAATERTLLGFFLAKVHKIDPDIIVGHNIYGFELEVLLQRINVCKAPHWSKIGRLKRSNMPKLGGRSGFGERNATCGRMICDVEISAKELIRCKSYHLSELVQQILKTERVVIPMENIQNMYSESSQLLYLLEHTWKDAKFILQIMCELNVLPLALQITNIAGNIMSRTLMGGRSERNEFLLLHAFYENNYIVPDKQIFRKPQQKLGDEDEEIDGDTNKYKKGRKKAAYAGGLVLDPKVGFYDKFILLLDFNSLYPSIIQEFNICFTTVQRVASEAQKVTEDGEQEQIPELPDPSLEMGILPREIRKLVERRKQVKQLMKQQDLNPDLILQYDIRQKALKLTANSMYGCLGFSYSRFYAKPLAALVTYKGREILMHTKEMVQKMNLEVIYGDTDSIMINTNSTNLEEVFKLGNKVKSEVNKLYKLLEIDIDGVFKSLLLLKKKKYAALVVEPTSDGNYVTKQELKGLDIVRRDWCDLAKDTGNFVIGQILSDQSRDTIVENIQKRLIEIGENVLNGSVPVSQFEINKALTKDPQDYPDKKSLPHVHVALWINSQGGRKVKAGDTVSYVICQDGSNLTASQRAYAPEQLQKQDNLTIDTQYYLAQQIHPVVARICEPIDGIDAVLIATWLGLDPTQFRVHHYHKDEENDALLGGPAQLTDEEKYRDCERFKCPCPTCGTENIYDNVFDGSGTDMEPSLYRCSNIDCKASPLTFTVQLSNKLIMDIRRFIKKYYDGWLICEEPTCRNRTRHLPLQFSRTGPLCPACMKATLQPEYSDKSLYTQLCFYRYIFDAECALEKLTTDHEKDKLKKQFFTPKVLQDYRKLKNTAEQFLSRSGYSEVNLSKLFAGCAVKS

[7] = Inhibition of HCV genotype 2a NS5B RNA dependent RNA polymerase assessed as reduction in [33P]-labeled nucleotide incorporation in to RNA template after 2 hrs by liquid scintillation counting method; parameters: species or system Hepatitis C virus subtype 2a; how it was run: as §1
[8] = Inhibition of HCV genotype 4a NS5B RNA dependent RNA polymerase assessed as reduction in [33P]-labeled nucleotide incorporation in to RNA template after 2 hrs by liquid scintillation counting method; parameters: species or system Hepatitis C virus subtype 4a; how it was run: as §1
[9] = Inhibition of HCV genotype 1a NS5B RNA dependent RNA polymerase assessed as reduction in [33P]-labeled nucleotide incorporation in to RNA template after 2 hrs by liquid scintillation counting method; parameters: species or system Hepatitis C virus subtype 1a; how it was run: as §1
[10] = molecular target: DNA-directed RNA polymerase, mitochondrial (Homo sapiens, UniProt O00411); experiment: Inhibition of human mitochondrial RNA polymerase; how it was run: as §1
[11] = Inhibition of HCV genotype 5a NS5B RNA dependent RNA polymerase assessed as reduction in [33P]-labeled nucleotide incorporation in to RNA template after 2 hrs by liquid scintillation counting method; parameters: species or system Hepatitis C virus subtype 5a; how it was run: as §1
[12] = Inhibition of HCV genotype 6a NS5B RNA dependent RNA polymerase assessed as reduction in [33P]-labeled nucleotide incorporation in to RNA template after 2 hrs by liquid scintillation counting method; parameters: species or system Hepatitis C virus subtype 6a; how it was run: as §1
[13] = Inhibition of human DNA polymerase gamma; how it was run: as §1
[14] = Half life in human hepatocytes; type: ADME, cell-based, Hepatocyte
[15] = molecular target: DNA polymerase beta (Homo sapiens, UniProt P06746); experiment: Inhibition of human DNA polymerase beta; how it was run: as §1
[16] = Inhibition of human RNA polymerase 2; how it was run: as §1
[17] = molecular target: RNA-directed RNA polymerase (Hepacivirus hominis, UniProt O39930, S282T); experiment: Inhibition of HCV genotype 1b NS5B RNA dependent RNA polymerase S282T mutant; parameters: species or system Hepatitis C virus subtype 1b
[18] = system: Liver; experiment: Dose normalized AUC (0 to 24 hrs) in mouse liver assessed as 2'-C-MeUTP level at 10 mg/kg, po administered as single dose; type: ADME, organism-based; conditions: in vivo
How it was run: (§2)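 Mice given a single oral 10 mg/kg dose. Triphosphate measured in liver and parent nucleoside in plasma. AUC expressed as dose-normalized AUC (AUC per mg/kg).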

[19] = Selectivity index, ratio of CC50 for human Huh-7 cells to EC50 for HCV genotype 1b Con1 expressing NS3 protease
How it was run: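 Selectivity index = CC50/EC50. EC50 from a luciferase-read Con1 subgenomic replicon assay in Huh-7 (GS4.1) cells.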

[20] = system: Plasma; experiment: Dose normalized AUC (0 to 24 hrs) in mouse plasma assessed as 2'-C-MeU level at 10 mg/kg, po administered as single dose; type: ADME, organism-based; conditions: in vivo; how it was run: as §2
[21] = system: Hepatitis C virus; experiment: Antiviral activity against HCV genotype 1b Con1 infected in human Huh-7 cells over-expressing CES1; type: functional, cell-based, Hepacivirus hominis; conditions: genotype 1b Con1, Huh-7
How it was run: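 Transient HCV replicon assay in cells transfected to overexpress CES1; EC50 from inhibition versus concentration data.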

[22] = molecular target: Cytochrome P450 3A4 (Homo sapiens, UniProt P08684); experiment: Drug metabolism assessed as CYP3A4 (unknown origin)-mediated (R)-2-((R)-(((2R,3R,4R,5R)-4-chloro-5-(2,4-dioxo-3,4-dihydropyrimidin-1(2H)-yl)-3-hydroxy-4-methyltetrahydrofuran-2-yl)methoxy)(phenoxy)phosphorylamino)propanoic acid metabolite formation; type: ADME
[23] = molecular target: Cytochrome P450 3A5 (Homo sapiens, UniProt P20815); experiment: Drug metabolism assessed as CYP3A5 (unknown origin)-mediated (R)-2-((R)-(((2R,3R,4R,5R)-4-chloro-5-(2,4-dioxo-3,4-dihydropyrimidin-1(2H)-yl)-3-hydroxy-4-methyltetrahydrofuran-2-yl)methoxy)(phenoxy)phosphorylamino)propanoic acid metabolite formation; type: ADME
Sequence of Cytochrome P450 3A5 (P20815 whole entry): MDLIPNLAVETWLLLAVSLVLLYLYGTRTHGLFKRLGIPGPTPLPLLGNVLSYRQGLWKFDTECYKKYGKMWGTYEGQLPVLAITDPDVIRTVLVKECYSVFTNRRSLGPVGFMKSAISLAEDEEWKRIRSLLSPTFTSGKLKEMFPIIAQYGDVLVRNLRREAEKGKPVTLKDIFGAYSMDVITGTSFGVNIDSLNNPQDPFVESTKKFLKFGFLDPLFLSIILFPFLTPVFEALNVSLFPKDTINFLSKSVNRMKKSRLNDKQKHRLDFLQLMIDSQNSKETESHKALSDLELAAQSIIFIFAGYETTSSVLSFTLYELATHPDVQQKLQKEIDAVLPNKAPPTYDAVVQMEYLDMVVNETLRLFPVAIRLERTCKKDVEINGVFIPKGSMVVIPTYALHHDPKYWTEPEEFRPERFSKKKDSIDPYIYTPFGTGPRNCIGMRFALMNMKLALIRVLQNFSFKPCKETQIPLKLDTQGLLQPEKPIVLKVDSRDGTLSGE

Sequence of RNA-directed RNA polymerase (O39930 entry or part of it S282T): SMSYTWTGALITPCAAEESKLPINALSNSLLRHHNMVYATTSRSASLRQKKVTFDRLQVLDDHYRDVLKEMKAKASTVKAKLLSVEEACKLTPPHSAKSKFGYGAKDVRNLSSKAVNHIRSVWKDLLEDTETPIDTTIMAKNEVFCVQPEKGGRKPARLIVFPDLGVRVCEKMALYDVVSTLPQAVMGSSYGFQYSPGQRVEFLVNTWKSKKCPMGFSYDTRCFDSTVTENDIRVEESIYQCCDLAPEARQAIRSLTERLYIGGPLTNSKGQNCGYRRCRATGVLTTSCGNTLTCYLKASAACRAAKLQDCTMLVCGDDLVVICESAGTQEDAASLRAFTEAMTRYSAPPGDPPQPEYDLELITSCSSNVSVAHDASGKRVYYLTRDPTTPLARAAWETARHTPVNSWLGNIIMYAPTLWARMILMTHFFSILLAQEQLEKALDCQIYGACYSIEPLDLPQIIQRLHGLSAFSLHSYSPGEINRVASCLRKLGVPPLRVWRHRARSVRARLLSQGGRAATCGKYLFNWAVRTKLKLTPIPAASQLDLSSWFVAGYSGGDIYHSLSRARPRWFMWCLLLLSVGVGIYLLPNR
Sequence of Cytochrome P450 3A4 (P08684 whole entry): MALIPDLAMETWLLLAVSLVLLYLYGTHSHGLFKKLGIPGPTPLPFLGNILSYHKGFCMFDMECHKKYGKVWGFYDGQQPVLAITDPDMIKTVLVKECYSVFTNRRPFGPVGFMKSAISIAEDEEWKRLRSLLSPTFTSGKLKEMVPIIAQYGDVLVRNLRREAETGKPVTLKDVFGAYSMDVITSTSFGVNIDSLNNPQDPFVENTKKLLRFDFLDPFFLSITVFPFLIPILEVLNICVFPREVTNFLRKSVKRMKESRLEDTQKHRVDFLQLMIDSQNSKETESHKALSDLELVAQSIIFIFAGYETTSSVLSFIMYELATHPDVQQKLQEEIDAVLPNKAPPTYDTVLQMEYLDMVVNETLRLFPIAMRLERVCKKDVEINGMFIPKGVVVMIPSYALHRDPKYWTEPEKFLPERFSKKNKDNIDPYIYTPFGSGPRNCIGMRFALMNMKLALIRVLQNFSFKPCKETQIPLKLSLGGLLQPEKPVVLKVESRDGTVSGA
Sequence of DNA-directed RNA polymerase, mitochondrial (O00411 whole entry): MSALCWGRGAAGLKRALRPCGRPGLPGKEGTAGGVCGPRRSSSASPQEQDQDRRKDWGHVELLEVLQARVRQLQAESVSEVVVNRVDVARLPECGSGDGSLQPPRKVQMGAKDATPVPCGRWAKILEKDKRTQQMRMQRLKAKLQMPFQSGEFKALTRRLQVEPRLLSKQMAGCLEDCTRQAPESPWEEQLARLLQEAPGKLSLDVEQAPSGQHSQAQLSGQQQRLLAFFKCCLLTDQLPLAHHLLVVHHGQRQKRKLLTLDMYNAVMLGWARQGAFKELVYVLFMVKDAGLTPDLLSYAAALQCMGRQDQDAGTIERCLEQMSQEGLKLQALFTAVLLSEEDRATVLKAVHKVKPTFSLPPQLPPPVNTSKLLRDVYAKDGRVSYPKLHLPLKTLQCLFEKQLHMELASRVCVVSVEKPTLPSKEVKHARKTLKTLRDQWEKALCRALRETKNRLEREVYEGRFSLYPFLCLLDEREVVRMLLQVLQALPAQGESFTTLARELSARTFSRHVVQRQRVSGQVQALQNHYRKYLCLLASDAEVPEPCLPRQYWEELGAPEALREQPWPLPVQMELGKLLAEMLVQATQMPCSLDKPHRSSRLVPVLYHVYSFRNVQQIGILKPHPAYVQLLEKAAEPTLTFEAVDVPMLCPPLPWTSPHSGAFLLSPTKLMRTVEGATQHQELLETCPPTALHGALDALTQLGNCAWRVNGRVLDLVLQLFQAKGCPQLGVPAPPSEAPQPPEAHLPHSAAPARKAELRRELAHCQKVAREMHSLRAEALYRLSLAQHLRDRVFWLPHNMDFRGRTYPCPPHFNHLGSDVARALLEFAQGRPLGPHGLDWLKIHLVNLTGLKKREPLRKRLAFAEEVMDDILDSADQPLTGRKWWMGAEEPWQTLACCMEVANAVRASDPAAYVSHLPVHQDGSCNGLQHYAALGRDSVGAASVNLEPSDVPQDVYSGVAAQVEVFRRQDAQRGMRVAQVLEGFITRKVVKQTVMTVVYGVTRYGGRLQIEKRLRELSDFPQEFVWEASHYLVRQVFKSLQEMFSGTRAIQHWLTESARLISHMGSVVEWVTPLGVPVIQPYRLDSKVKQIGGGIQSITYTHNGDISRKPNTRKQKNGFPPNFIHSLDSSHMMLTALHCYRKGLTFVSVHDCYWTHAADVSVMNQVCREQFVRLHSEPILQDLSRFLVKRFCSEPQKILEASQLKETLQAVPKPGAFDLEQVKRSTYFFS

For `C[C@@]1(O)[C@H](O)[C@@H](CO)O[C@H]1n1ccc(=O)[nH]c1=O`, the CC50 [1] was > 100000 nM and the EC50 [2] was 30000 nM.
Compound `C[C@@]1(Cl)[C@H](O)[C@@H](COP(=O)(O)OP(=O)(O)OP(=O)(O)O)O[C@H]1n1ccc(=O)[nH]c1=O` [4A-TP] has an IC50 [3] of 160 nM, an IC50 [4] of 154 nM and a Ratio IC50 [5] of 6.1. For the same compound, the IC50 [6] was > 500000 nM, the IC50 [7] was 250 nM and the IC50 [8] was 150 nM. The IC50 [9] was 140 nM, the IC50 [10] was > 500000 nM and the IC50 [11] was 230 nM. The IC50 [12] was 100 nM, the IC50 [13] was 95000 nM and the half-life [14] was > 18 h. The IC50 [15] was > 500000 nM, the IC50 [16] was > 500000 nM and the IC50 [17] was 944 nM.
For `CC(C)OC(=O)[C@H](C)N[P@](=O)(OC[C@H]1O[C@@H](n2ccc(=O)[nH]c2=O)[C@](C)(F)[C@@H]1O)Oc1ccccc1` [SOFOSBUVIR], the AUC/dose [18] was 310 pmol·h/g, the EC50 [2] was 284 nM and the “Ratio CC50/EC50” value [19] was >352. It also gave an AUC/dose [20] of 330 pmol·h/mL and an EC50 [21] of 552 nM.
For `CC(C)OC(=O)[C@@H](C)N[P@@](=O)(OC[C@H]1O[C@@H](n2ccc(=O)[nH]c2=O)[C@](C)(Cl)[C@@H]1O)Oc1ccccc1` [UPRIFOSBUVIR], the AUC/dose [18] was 6200 pmol·h/g, the Drug metabolism [22] was “Metabolite_Detected” and the EC50 [2] was 56800 nM. The Drug metabolism [23] was “Metabolite_Detected”, the “Ratio CC50/EC50” value [19] was >2 and the AUC/dose [20] was 1400 pmol·h/mL. For the same compound, the EC50 [21] was 323 nM.
For `C[C@@]1(F)[C@H](O)[C@@H](CO)O[C@H]1n1ccc(=O)[nH]c1=O`, the CC50 [1] was > 100000 nM and the EC50 [2] was 50000 nM.
`C[C@@]1(F)[C@H](O)[C@@H](COP(=O)(O)OP(=O)(O)OP(=O)(O)O)O[C@H]1n1ccc(=O)[nH]c1=O` [GS-461203] showed an IC50 [4] of 79 nM, a Ratio IC50 [5] of 7.7 and an IC50 [17] of 606 nM.
